Assay results: ChEMBL document CHEMBL2331096, “Montmorillonite K-10 catalyzed green synthesis of 2,6-unsubstituted dihydropyridines as potential inhibitors of PDE4” (Eur J Med Chem, 2013)
pIC50: −log10 of the molar value.

What follows are molecules tested against T1, 3',5'-cyclic-AMP phosphodiesterase 4B (Homo sapiens, UniProt Q07343) (assay: Inhibition of recombinant His-tagged PDE4B (unknown origin) expressed in Sf9 cells using cAMP as substrate at 30 uM incubated for 15 mins prior to substrate addition measured after 1 hr by luminescence-based assay).
T1 sequence (Q07343 whole entry): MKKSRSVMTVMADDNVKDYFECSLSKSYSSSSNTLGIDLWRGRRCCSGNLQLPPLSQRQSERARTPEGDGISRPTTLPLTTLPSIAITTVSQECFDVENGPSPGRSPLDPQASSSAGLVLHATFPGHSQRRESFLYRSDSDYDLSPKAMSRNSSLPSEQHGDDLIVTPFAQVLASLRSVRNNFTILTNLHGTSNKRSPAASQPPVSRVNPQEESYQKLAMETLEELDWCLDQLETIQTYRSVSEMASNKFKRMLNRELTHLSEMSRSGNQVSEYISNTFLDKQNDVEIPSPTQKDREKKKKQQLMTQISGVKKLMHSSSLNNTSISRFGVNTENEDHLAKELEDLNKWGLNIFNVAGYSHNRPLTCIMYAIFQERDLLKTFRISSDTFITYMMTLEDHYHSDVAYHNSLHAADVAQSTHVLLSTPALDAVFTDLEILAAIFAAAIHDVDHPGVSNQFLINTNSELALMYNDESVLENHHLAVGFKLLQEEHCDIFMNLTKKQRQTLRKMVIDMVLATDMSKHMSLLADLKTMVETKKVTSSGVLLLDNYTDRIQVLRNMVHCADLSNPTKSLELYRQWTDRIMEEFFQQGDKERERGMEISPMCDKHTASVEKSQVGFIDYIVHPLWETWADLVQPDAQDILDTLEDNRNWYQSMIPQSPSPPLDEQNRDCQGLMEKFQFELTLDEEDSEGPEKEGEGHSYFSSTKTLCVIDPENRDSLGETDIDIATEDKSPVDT
Method in brief: (§1)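 His-tagged PDE4B made in baculovirus-infected Sf9 cells (lysed 48 h post-infection) and purified on Ni-NTA with imidazole elution. Enzyme (10 ng) pre-incubated 15 min with compound or DMSO vehicle, then 1 h with cAMP substrate; reaction stopped, detection reagent added for 10 min in dark, luminescence (RLU) read. Percent inhibition calculated from RLU relative to vehicle control.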

Row | SMILES | inhibition [%]
1 | CCOC(=O)C1=CN(c2ccc(OC)cc2)C=C(C(=O)OCC)C1c1ccc(Br)cc1 | 35.1
2 | CCOC(=O)C1=CN(c2ccc(OC)cc2)C=C(C(=O)OCC)C1c1ccc(F)c(F)c1 | 78.7
3 | CCOC(=O)C1=CN(c2ccc(OC)cc2)C=C(C(=O)OCC)C1c1cccc(Br)c1 | 42
4 | CCOC(=O)C1=CN(c2ccc(OC)cc2OC)C=C(C(=O)OCC)C1c1ccc(F)c(F)c1 | 69.2
5 | CCOC(=O)C1=CN(c2ccc(OC)cc2)C=C(C(=O)OCC)C1c1ccccc1 | 39.3
6 | CCOC(=O)C1=CN(c2cccc(Cl)c2)C=C(C(=O)OCC)C1c1ccc(F)cc1 | 44.2
7 | CCOC(=O)C1=CN(c2ccc(OC)cc2)C=C(C(=O)OCC)C1c1ccc(F)cc1 | 40.2
8 | CCOC(=O)C1=CN(c2ccccc2OC)C=C(C(=O)OCC)C1c1ccc(OC)cc1 | 59.2

The remaining lines, values ahead:

Row | inhibition [%] | SMILES
9 | 46 | CCOC(=O)C1=CN(c2ccccc2OC)C=C(C(=O)OCC)C1c1ccc(F)c(F)c1
10 | 30.4 | CCOC(=O)C1=CN(c2ccccc2OC)C=C(C(=O)OCC)C1c1cccc(Cl)c1
11 | 33.4 | CCOC(=O)C1=CN(c2ccccc2OC)C=C(C(=O)OCC)C1c1ccc(F)cc1
12 | 29.9 | CCOC(=O)C1=CN(c2ccccc2OC)C=C(C(=O)OCC)C1c1ccccc1
13 | 37.3 | CCOC(=O)C1=CN(c2ccccc2OC)C=C(C(=O)OCC)C1c1cccc(Br)c1
14 | 78.4 | CCOC(=O)C1=CN(c2ccccc2OC)C=C(C(=O)OCC)C1c1ccc(Br)cc1

The molecules below were run against T1, 3',5'-cyclic-AMP phosphodiesterase 4B (assay: Inhibition of recombinant His-tagged PDE4B (unknown origin) expressed in Sf9 cells using cAMP as substrate incubated for 15 mins prior to substrate addition measured after 1 hr by luminescence-based assay).
Method in brief: as §1

Row | pIC50 | inhibition | SMILES
15 | < 5.30 | Dose-dependent effect | CCOC(=O)C1=CN(c2ccccc2OC)C=C(C(=O)OCC)C1c1ccc(Br)cc1
